# According to ChEMBL document CHEMBL1152537, “Special feature of mixed phosphotriester derivatives of cytarabine” (Bioorg Med Chem, 2009):
# Experiments:
# [1] = Half life in total cell extract of nucleoside analogue-resistant mouse L1210 10K cells by HPLC analysis in presence of snake venom phosphodiesterase; type: ADME, cell-based
# [2] = Half life in total cell extract of deoxynucleoside analogue-sensitive mouse L1210 cells by HPLC analysis in presence of snake venom phosphodiesterase; type: ADME, cell-based
# [3] = test system: L1210; assay: Cytotoxicity against deoxynucleoside analogue-sensitive mouse L1210 cells after 3 days by MTT assay; type: functional, cell-based; conditions: L1210, 72 h
# In short: (§1)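 Suspension lines (CCRF-CEM, L1210) grown in RPMI with 10% FBS, L-glutamine and penicillin/streptomycin, added at 10,000 cells/well directly to media holding graded drug concentrations. After 3 days at 37 °C, MTT (100 µg) was added for 2 h and the formazan dissolved in isopropanol/HCl/water for optical density.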
# [4] = Cytotoxicity against deoxycytidine kinase deficient and deoxynucleoside analogue-resistant human MESSA 10K cells after 3 days by MTT assay; type: functional, cell-based; conditions: 72 h
# In short: (§2)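 Adherent lines (Messa in RPMI, MCF7 in DMEM, each with 10% FBS, L-glutamine and penicillin/streptomycin) seeded at 3000 cells/well and left 24 h at 37 °C before drugs were added over a concentration range. After 3 days at 37 °C, MTT (100 µg) was added for 2 h and the formazan dissolved in isopropanol/HCl/water for optical density.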
# [5] = test system: CCRF-CEM; assay: Cytotoxicity against deoxynucleoside analogue-sensitive human CCRF-CEM cells after 3 days by MTT assay; type: functional, cell-based; conditions: 72 h; in short: as §1
# [6] = test system: CCRF-CEM; assay: Resistance ratio of IC50 for deoxynucleoside analogue-resistant human CEM/ARAC8C cells to IC50 for deoxynucleoside analogue-sensitive human CCRF-CEM cells; type: functional
# In short: (§3)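 RR is the 3-day MTT IC50 in the resistant line divided by the IC50 in its sensitive parental line. Significance between IC50s and RRs was tested by Student's t-test.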
# [7] = test system: MCF7; assay: Cytotoxicity against deoxynucleoside analogue-resistant human MCF7 1K cells overexpressing ribonucleotide reductase after 3 days by MTT assay; type: functional, cell-based; conditions: MCF7, 72 h; in short: as §2
# [8] = Cytotoxicity against nucleoside transporter deficient and deoxynucleoside analogue-resistant human CEM/ARAC8C cells after 3 days by MTT assay; type: functional, cell-based; conditions: 72 h
# [9] = test system: L1210; assay: Cytotoxicity against deoxycytidine kinase deficient and nucleoside analogue-resistant mouse L1210 10K cells after 3 days by MTT assay; type: functional, cell-based; conditions: L1210, 72 h; in short: as §1
# [10] = Cytotoxicity against deoxynucleoside analogue-sensitive human MESSA cells after 3 days by MTT assay; type: functional, cell-based; conditions: MES-SA, 72 h; in short: as §2
# [11] = test system: MCF7; assay: Cytotoxicity against deoxynucleoside analogue-sensitive human MCF7 cells after 3 days by MTT assay; type: functional, cell-based; conditions: MCF7, 72 h; in short: as §2
# [12] = test system: L1210; assay: Resistance ratio of IC50 for deoxynucleoside analogue-resistant mouse L1210 10K cells to IC50 for deoxynucleoside analogue-sensitive mouse L1210 cells; type: functional; in short: as §3
compound,measurement,setting,value
Cc1cn([C@@H]2O[C@H](COP(=O)([O-])Oc3ccccc3)[C@@H](N=[N+]=[N-])[C@@H]2O)c(=O)[nH]c1=O.[Na+],half-life,[1],53 min
same,half-life,[2],53 min
Cc1cn([C@H]2C[C@H](O)[C@@H](COP(=O)(O)Oc3ccc([N+](=O)[O-])cc3)O2)c(=O)[nH]c1=O,half-life,[1],43 min
same,half-life,[2],43 min
Nc1ccn([C@@H]2O[C@H](COP(=O)([O-])Oc3ccccc3)[C@@H](O)[C@@H]2O)c(=O)n1.[Na+],half-life,[1],276 min
same,half-life,[2],276 min
Nc1ccn([C@@H]2O[C@H](CO)[C@@H](O)[C@@H]2O)c(=O)n1 [CYTARABINE],IC50,[3],0.0004 µM
same,IC50,[4],6330 µM
same,IC50,[5],0.001 µM
same,Ratio IC50,[6],100000
same,IC50,[7],0.04 µM
same,IC50,[8],100 µM
same,IC50,[9],103 µM
same,IC50,[10],1.7 µM
same,IC50,[11],0.004 µM
same,Ratio IC50,[12],257500
